Assay results: the EternaBench riboswitch data

Tested on: MS2 coat protein
Assay: apparent Kd, MS2 coat protein; higher = weaker binding; RNA-MaP array; FMN 200 µM where present
Procedure, shortened: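 Designs on Illumina sequencing-chip clusters, transcribed by stalled E. coli RNA polymerase, were exposed to SNAP-549-labelled MS2 coat protein in doubling steps from 0.7 or 1.5 nM up to 3 µM, without and then with constant ligand. The buffer held 100 mM Tris-HCl pH 7.5, 80 mM KCl, 4 mM MgCl2, BSA, DTT, yeast tRNA and Tween-20. Apparent Kd values are medians of filtered per-cluster binding-curve fits to green signal normalised to red-channel RNA signal and control-cluster median Fmax.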

[1] = designed as: ON switch for flavin mononucleotide, no ligand
[2] = ligand present: flavin mononucleotide, designed as: ON switch for flavin mononucleotide
[3] = designed as: OFF switch for flavin mononucleotide, no ligand
[4] = ligand present: flavin mononucleotide, designed as: OFF switch for flavin mononucleotide

Sequence | apparent Kd [1] [nM] | apparent Kd [2] [nM] | apparent Kd [3] [nM] | apparent Kd [4] [nM]
ACAUGAGACUAAGGAUAUGAUGUACCUAUAUGUGACAUGAGGAUCACCCAUGUGGUAAGUAUGAUUCAGAAGGUAGAGAUAUGU | 98.7 | 32.6 |  | 
ACAUGAGGAUCACCCAUGUAAUGAUGGGUACUAUAUUAUUCGUAGGAUAUCGUUGUUAGUUUGUUCGAGAAGGACGUUUGCCUU |  |  | 1220 | 1200
ACAUGAGGAUCACCCAUGUAGAAUGAAGAAGGUAGUUACUUGAGACUCACCCAUGUACAUAGGACUAAGGAUAUUCUAAUAAUU | 14.5 | 8.5 |  | 
ACAUGAGGAUCACCCAUGUAUACAUAGGAUAUUGGUGAUCAGGGAUGUUUUACAGGAUAUGUCUGCGAGAAGGAUGCAAGUUGU | 360 | 70.4 |  | 
ACAUGAGGAUCACCCAUGUAUUACAUGGUUAAGUUUAUAAACAGAAGGCGAUAAUACUUAUUGUUCGAGGAUAUGUAAUCAAUU |  |  | 113 | 84.1
ACAUGAGGAUCACCCAUGUGAAAACAAUGGCUGACACAGAGAUAGGAUAUAUGUGCAUAUCAAACAUAGAAGGGUCAUAACUGG |  |  | 50 | 50.6
ACAUGAGGAUCACCCAUGUGAACAUAGGAUAUUGGUGAUCAGGCAUGUUAUACAGGAUAUGUCUGCGAGAAGGGUGCACGUUGC | 524 | 412 |  | 
ACAUGAGGAUCACCCAUGUUAAAUGAGGAUAUAUGACUGCACAUGAGGUUCACCCAUGUUCUACCGUAGAAGGUAUAAAUAAUU | 71.7 | 76.1 |  | 
ACAUGAGGAUCACCCAUGUUCACAUAGGAUAUUGAUUAUAUUGGAUAUAUUUUUUUUAUAAUACACAAGAAGGAUGCAAGAUGG | 19.3 | 16.3 |  | 
ACAUGCAUAGCGAUAUGAUCGAGAGAUCAUGUCGCUAAAUUUAGAAGGACAUGAGGAUCACCCAUGUAGGAUAUGGGAGCAUGC | 87.9 | 17.1 |  | 
ACAUGCGGAUGAGGAUAUUCAUUUAUGAGGAUAGAAGAAGGCAUACAUGAGGAUCACCCAUGUAUACGCAUGAGGAUCCCUUAU |  |  | 41.1 | 40
ACAUUGCGAGGAUAUACAUGAGGAUCACCCAUGUGGUAGCAGAUACGGUAGGGCUAGUGUAGAAGGUGUCAUGG |  |  | 112 | 96.3
ACAUUGCGAGGAUAUACAUGAGGAUCACCCAUGUGGUAGUAGAUACGGUAGGGCUAGUGUAGAAGGUGUCAUGG |  |  | 137 | 131
ACAUUUUAUGCAGGAUAUUGACAUAGGAUUAAACAAGAAGGGCAUUACAUGAGGAUCACCCAUGUUUUAUUGGUAUAUAAGUUC |  |  |  | 14
ACAUUUUAUGCAGGAUAUUGACUUUGGAUUAAACAAGAAGGGCAUUACAUGAGGAUCACCCAUGUUUUAUUGGUAUAUAAGUUC |  |  | 13.9 | 17.1
ACCAAUGCAGGAUAUACAUGAGGAUCACCCAUGUAUAACCUACAUAGGUGAUCAUCAUGUAGAAGGGCAUUGGA |  |  | 14.6 | 15.1
ACCACGAUAGCGAUAUGAUCGAGAGAUCAUGUCGCUAUUUUUAGAAGGACAUGAGGAUCACCCAUGUAGGAUAUGGGACGUGGA | 24.7 | 10.3 |  | 
ACCAGGCGAGGAUAUACUUAGAUUUUUUCGUUUAGUCUCGAACAUGAGGAUCACCCAUGUAGAAGGUGCUUCAC |  |  | 49.9 | 42.7
ACCAUUUACUAAUCCUCUAUACAUGAGGAUCACCCAUGUUAAGAGGAUAUCAUCGUUCGCCGCGUUGAGAAGGCUUAGCAUUCG |  |  | 14.8 | 23.1
ACCAUUUACUAAUCGUCUAUACAUGAGGAUCACCCAUGUUAUGAGGAUAUCGUCGUGAAACACGACGAGAAGGCAUAGCAUUCG |  |  | 32.2 | 132
ACCCAGUUUUGCACUACAUGAGGAUCACCCAUGUGAGCGAGCAGAAGGACGAUGGGUGGAAAAUCGUAGGAUAUGCACUGGGUA | 47.2 | 12.6 |  | 
ACCGUAUGAACAUGAGGAUCACCCAUGUAUCCGAAAGGGAAUGAGGAUAUCGAUAGCAAAGCUAUCGAGAAGGCAUGGGACGGU | 460 | 434 |  | 
ACCGUAUGAACAUGAGGAUCACCCAUGUAUUCGAAAAGGAAUGAGGAUAUCGAUAGCAAAGCUAUCGAGAAGGCAUGGGACGGU | 255 | 60.4 |  | 
ACCGUGUCAGGAUAUCCUGCUGUGCGGACUCUGUCUUCACGGGAGAAGGGACAUGAGGAUCACCCAUGUUUGAG |  |  | 20.2 | 25.4
ACCUCACAUGAGGAUCACCCAUGUUAGGAUAUCUCGGUGCCCUGCAGGCAGUGGCACCAGAGAAGGAACGUGCA |  |  | 19.2 | 24.2
ACCUCGUCAGGAUAUCCUAUUAAUUGUUUCAUAUUUACGAUGGAGAAGGGACAUGAGGAUCACCCAUGUUGGUC |  |  | 35.5 | 58
ACCUGACAUGAGGAUCACCCAUGUCAGGAUAUGUACAUCAGGAAAAAAAAACUGAUGUACAGAAGGGACUUGGG |  |  | 22.4 | 18.1
ACCUUACUGGUCAGGAUAUACAGUCUUUGGUGUGUGUAGAAGGGACAUGAGGAUCACCCAUGUAGGUUGCAGCA |  |  | 70 | 62.7

Sequence | apparent Kd [1] [nM] | apparent Kd [2] [nM] | apparent Kd [3] [nM] | apparent Kd [4] [nM]
ACGAGUACAGGAUAUACAUGAGGAUCACCCAUGUGAGAAUUAAGUGGCGUACCACAAAGUAGAAGGGUACUCGA |  |  | 40.3 | 236
ACGCCCUGAGGAUAUCUUAUCCCGCACAUGAGGAUCACCCAUGUUCUCCUCCGGGCUCCGAGAGAAGGCAGGCCCA |  |  | 30.7 | 41.2
ACGCCCUGAGGAUAUCUUAUCCCGUACAUGAGGAUCACCCAUGUUCUCCUCCGGGCUCCGAGAGAAGGCAGGCCCA |  |  | 26.7 | 37
ACGCUUUGGGAGAAGGUACGUUAAUUUUUUUCCACAUGAGGAUCACCCAUGUAAGGAUAUCCCGGCGUUAAAUAGGCUACAGCA |  |  | 7.2 | 8.14
ACGGAACAUGAGGAUCACCCAUGUAUCUGAGAUAAGCUCUCGCAGGAUAUUCAGAGAAGCCUAUCGGAGAAGGGUGACAGCAAA | 25.3 | 15.5 |  | 
ACGGAACAUGAGGAUCACCCAUGUAUCUGAGAUAAGCUCUCGCAGGAUAUUGAGAGAAGCCUAUUCGAGAAGGGUGACAGCAAA | 90.1 | 30.1 |  | 
ACGUGUUAUACAGGAUAUGUAUAGGAAUAAUCAUACAGUUAUUAAUUAAUGACAGAAGGGUAAACAUGAGGAUCACCCAUGUCA |  |  | 546 | 390
ACUAAUUAGUGAGGAUAUACAUAAUUUAUAACUGUAGAAGGCACAAACCUCAAGACAUGAGGAUCACCCAUGUGGUAUAUAGAU |  |  | 169 | 388
ACUAGAAGCGUGAGAUAUCACAUGAGGAUCACCCAUGUGACGCAGGAUAUAACAAUAUCAGAAGGUUAGAAGGGUGAGCACGCC | 101 | 52.9 |  | 
ACUAGAUGAGGAUAUGCACAUUUUAGUGUUCCUCUAGAUUAACAUGAGGAUCACCCAUGUAGAAGGCGUCAUUU |  |  | 77 | 91.5
ACUAGAUGAGGAUAUGCAUAUUUUCGUGUUCUUCUAGAUUAACAUGAGGAUCACCCAUGUAGAAGGCGUCUGGC |  |  | 18.6 | 33.8
ACUAGAUGCGUGAAAUAACACAUGAGGAUCACCCAUGUGACGCAGGAUAUAACCAGAUCAGAAAGUUAGAAGGGUGAGCACGCA | 60.8 | 31.8 |  | 
ACUAUACGAGGAUAUACUGUCGGGCCUCGGACAUAAAUACGACAUGAGGAUCACCCAUGUAGAAGGCGUUUACU |  |  | 31.2 | 54
ACUGACAUGAGGAUCACCCAUGUCUUGAAUAGGUCAAAUUCACAGGAUAUGCGCUAGGACAGGGUGCAGAAGGGUGAUGCAAUG | 45.4 | 12.1 |  | 
ACUGCAUAGUCAGGAUAUGCAAAAGCAGAUGCAAAGCAUCUGAACAACACAUGAGGAUCACCCAUGUAGAAGGGACUGUGCAGU |  |  | 23.3 | 22.4
ACUGCCCGAGAGAAGGGAACAUGAGGAUCACCCAUGUUACCUCACCUGGUGACGGAACUCCAAGUUCAGGAUAUCUCGAACGGU |  |  | 5.23 | 6.51
ACUUCACAUGAGGAUCACCCAUGUGAGGAUAUCGUCGAGGAUGUAAUGCCAUCCGUGGCGAGAAGGCGCAUGGU |  |  | 29.9 | 77.7
ACUUUAGUAUCACAUGUAUUACAUGAGGAUCACCCAUGUUACUAGGAUAUGUAUUAGAAUUUACAACAGAAGGAGUUAAUUUGU |  |  | 7.92 | 7.59
AGAAACUACGAGAAGGACAUAUGACCAAGAACAAACAUGAGGAUCACCCAUGUAGGAUAUCGUAGUUUCAGGAUCGUGAGAUCA |  |  | 6.29 | 12.9
AGAAACUACGAGAAGGACAUGUGGUCAAAACGAAACAUGAGGAUCACCCAUGUAGGAUAUCGUAGUUUCAGGAUCGUGAGAUCA |  |  | 265 | 429
AGAAACUACGAGAAGGACAUGUGGUCCUUCAGUUACAUGAGGAUCACCCAUGUAGGAUAUCGUAGUUUCAGGAUCGUGAGAUCA |  |  | 40.8 | 12.3
AGAGAUGACGAAGGAUAUGGAUACAUGAGGAUCACCCAUGUUUAUAUAGUGAAAUUGAUUGAAUUCCAGAAGGUCGAAUAAAAG |  |  | 46.7 | 36.9
AGAGCCUCGUGAGGAUAUACAUGAGGAUCACCCAUGUAAAUGAAAGAUAACGAGGAAACUCGAAUGUAGAAGGCACGAGGCUCA |  |  | 24.4 | 182
AGAGCCUCGUGAGGAUAUACAUGAGGAUCACCCAUGUAAAUGAAUGAACGGUGGAAACACCGAAUGUAGAAGGCACGAGGCUCA |  |  | 37.9 | 223
AGAGUGUCAGGAUAUCCUGCUGUGCGGAAUCUGUAUUCACGGGAGAAGGGACAUGAGGAUCACCCAUGUUUGAG |  |  | 18.9 | 28.1
AGAUAACACCAGAAGGACAUGAGGAUCACCCAUGUAGGAUAUGGGCAUCACUCGAGAAAGAAAAGACCAAGUGGACACGCGGUC | 117 | 10.7 |  | 
AGAUCACAUGAGGAUCACCCAUGUGAGGAUAUGAUACUAUGUACUUCGGUACAUAGUAUCAGAAGGCAUGUGAA |  |  | 43.5 | 41.1
